This is an account of results in ChEMBL document CHEMBL4422642, “Antiproliferative and Antimigratory Effects of a Novel YAP-TEAD Interaction Inhibitor Identified Using in Silico Molecular Docking” (J Med Chem, 2019).

The source made the active and inactive calls. The rule behind the calls is not given here.

One may read the IC50 as the concentration needed to halve the response being measured.

The species entered for test [1] is Rattus norvegicus. The experiment in a line: Inhibition of TEAD in rat VSMC assessed as reduction in CTGF m-RNA expression at 60 uM by RT-qPCR analysis. The method in brief: (§1)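 Rat aortic VSMCs (male Sprague-Dawley, 10% FCS/DMEM) were treated with 60 μM compound for 6 h; n = 3. Total RNA was reverse-transcribed with random primers and quantified by SYBR Green qPCR. Data were normalized to nonstimulated controls.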

The subject of test [2] is HeLa. Put plainly: Inhibition of TEAD in human HeLa cells assessed as reduction in CCN1 m-RNA expression incubated for 2 hrs followed by compound wash out and re-treatment for 4 hrs by NanoGlo assay. It counts as cell-based.
In test [3] the target is Transcriptional enhancer factor TEF-4 (Homo sapiens, UniProt Q15562). Put plainly: Inhibition of Gal4-fused TEAD2 (unknown origin) interaction with YAP expressed in human HeLa cells assessed as basal transcriptional activity level up to 100 uM after 6 hrs by nanoluciferase reporter gene assay. The format is cell-based. (In general: A reporter such as luciferase makes a cellular process visible.)

For test [4], the target named is Transcriptional enhancer factor TEF-1 (Homo sapiens, UniProt P28347). Put plainly: Inhibition of Gal4-fused TEAD1 (unknown origin) interaction with YAP expressed in human HeLa cells assessed as basal transcriptional activity level after 6 hrs by nanoluciferase reporter gene assay. The format is cell-based.
Test [5] deals with Transcriptional enhancer factor TEF-3 (Homo sapiens, UniProt Q15561). The experiment in a line: Inhibition of Gal4-fused TEAD4 (unknown origin) interaction with YAP expressed in human HeLa cells assessed as basal transcriptional activity level up to 100 uM after 6 hrs by nanoluciferase reporter gene assay. It counts as cell-based.
The species entered for test [6] is Rattus norvegicus. Put plainly: Inhibition of TEAD in rat VSMC assessed as reduction in CCN1 protein expression up to 60 uM by Western blot analysis. The essentials: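 VSMCs were treated with compound over a concentration range for 16 h; n = 4. CCN1 protein in total cell lysates was measured by Western blot with GAPDH probed alongside.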
(In general: In western blotting, separated proteins are transferred to a membrane and probed.)

In test [7] the test system is HeLa. Put plainly: Inhibition of TEAD in human HeLa cells assessed as reduction in CTGF m-RNA expression incubated for 2 hrs followed by compound wash out and re-treatment for 4 hrs by NanoGlo assay. It counts as cell-based.
Test [8] addresses T1, Serum response factor (Homo sapiens) (UniProt P11831).
T1 sequence (whole entry): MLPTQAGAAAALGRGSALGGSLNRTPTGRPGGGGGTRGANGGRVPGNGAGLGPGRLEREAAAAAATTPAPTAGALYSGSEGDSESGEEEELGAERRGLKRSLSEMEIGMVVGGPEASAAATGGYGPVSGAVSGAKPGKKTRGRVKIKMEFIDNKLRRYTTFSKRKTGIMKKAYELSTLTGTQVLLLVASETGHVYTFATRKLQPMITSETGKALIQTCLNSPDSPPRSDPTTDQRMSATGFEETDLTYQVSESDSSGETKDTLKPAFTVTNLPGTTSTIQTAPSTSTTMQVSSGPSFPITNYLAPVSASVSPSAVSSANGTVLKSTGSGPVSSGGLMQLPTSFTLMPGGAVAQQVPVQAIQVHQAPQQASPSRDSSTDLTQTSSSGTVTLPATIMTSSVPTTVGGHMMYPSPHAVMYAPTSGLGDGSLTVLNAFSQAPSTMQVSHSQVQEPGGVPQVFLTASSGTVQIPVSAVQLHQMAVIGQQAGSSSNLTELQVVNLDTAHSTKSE
The experiment in a line: Inhibition of SRF (unknown origin) mediated VP16 transcription expressed in human HeLa cells assessed as basal transcriptional activity level up to 100 uM after 6 hrs by nanoluciferase reporter gene assay. It counts as cell-based.

The species named for test [9] is Rattus norvegicus. Put plainly: Inhibition of TEAD in rat VSMC assessed as reduction in PAI1 m-RNA expression at 60 uM by RT-qPCR analysis. The method in brief:
as §1
(In qPCR the cycle at which signal appears reflects the starting amount.)

The test system of another test is MCF7. The experiment in a line: Antiproliferative activity against human MCF7 assessed as reduction in EdU incorporation up to 40 uM after 24 hrs by Hoechst 33342 staining-based fluorescence assay. It counts as functional, cell-based.

Chain of Transcriptional enhancer factor TEF-3 (Q15561 whole entry, the tested form may be a part): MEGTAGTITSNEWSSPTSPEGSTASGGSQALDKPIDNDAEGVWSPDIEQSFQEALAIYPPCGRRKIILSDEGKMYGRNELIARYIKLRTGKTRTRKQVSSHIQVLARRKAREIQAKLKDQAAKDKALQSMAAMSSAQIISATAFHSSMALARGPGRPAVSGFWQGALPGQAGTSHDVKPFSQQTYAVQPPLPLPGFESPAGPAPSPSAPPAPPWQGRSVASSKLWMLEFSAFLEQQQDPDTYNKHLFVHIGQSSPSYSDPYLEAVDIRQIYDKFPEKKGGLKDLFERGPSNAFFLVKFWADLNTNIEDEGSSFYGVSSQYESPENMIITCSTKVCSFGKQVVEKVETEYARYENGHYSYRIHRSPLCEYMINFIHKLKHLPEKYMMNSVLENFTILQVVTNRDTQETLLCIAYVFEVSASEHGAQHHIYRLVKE
Chain of Transcriptional enhancer factor TEF-4 (Q15562 whole entry, the tested form may be a part): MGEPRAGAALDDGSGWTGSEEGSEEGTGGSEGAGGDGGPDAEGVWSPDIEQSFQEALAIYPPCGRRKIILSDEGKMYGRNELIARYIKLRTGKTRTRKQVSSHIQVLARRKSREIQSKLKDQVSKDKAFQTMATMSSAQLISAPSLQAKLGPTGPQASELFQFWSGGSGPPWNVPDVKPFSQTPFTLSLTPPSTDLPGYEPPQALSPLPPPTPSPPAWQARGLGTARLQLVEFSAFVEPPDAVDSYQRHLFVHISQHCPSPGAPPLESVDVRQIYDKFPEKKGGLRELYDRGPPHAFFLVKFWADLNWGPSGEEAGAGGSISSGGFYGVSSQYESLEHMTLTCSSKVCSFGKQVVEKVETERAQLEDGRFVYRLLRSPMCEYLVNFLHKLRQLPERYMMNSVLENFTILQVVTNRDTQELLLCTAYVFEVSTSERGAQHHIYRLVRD
Chain of Transcriptional enhancer factor TEF-1 (P28347 whole entry, the tested form may be a part): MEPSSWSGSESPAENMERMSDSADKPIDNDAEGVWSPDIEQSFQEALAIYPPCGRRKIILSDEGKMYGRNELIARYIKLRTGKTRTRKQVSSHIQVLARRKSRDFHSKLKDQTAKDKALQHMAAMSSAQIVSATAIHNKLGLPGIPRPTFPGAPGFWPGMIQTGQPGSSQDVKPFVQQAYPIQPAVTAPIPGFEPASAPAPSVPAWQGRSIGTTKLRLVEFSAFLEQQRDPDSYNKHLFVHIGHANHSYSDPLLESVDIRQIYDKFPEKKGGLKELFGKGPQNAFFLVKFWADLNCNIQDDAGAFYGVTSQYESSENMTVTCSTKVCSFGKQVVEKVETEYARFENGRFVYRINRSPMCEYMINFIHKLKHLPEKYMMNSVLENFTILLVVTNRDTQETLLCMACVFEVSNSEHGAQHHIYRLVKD

Take `Cc1ccc2c(c1)c1c3n2CCNC3CCC1` (stereo not given) [PIRLINDOLE]: the inhibition result (in the test listed under Rattus norvegicus [1]; in [3]; in [5]; in the test filed under Rattus norvegicus [6]; in the test filed under Rattus norvegicus [9]) was “Active” throughout. Moreover, the inhibition entry with HeLa [2] and with HeLa [7] was “Dose-dependent effect” each time. Further, the 50% inhibitory concentration (IC50) in test [4] was 40 µM. In addition, the inhibition result in [8] was “inactive”. For the same molecule, the result in the test with MCF7 was inactive.
